Screening results deposited in PubChem by several laboratories.
STAT1 blocker – STAT1 signaling inhibitors, primary screen, cell-based, HTS, luciferase reporter. AID 920, 2007. inhibition, % at 5.5 µM. NIH 3T3 STAT1-luciferase reporter, IFN-gamma, luminescence. 200,000 compounds, 0.35% hits;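 active = inhibition above a set limit, the mean inhibition across all tested compounds plus 3 SD, cut at about 34% in these data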;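 note: 0% = IFN-gamma with DMSO and 100% = IFN-gamma with 300 µM nifuroxazide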
STAT3 blocker – IL-6 driven STAT3 reporter inhibitors, primary screen, U3A cells, luciferase, luminescence, MLSCN library. IL-6 STAT3-luciferase reporter; host cell line lacks STAT1. inhibition, % at 5.5 µM. 190,000 compounds, 0.89% hits;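 active = inhibition above the mean inhibition across all screened compounds plus 3 SD, cut at about 44% in these data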;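 note: 0% = DMSO only wells and 100% = 100 µM nifuroxazide control wells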
APP 5'UTR act – activators of APP 5'UTR luciferase reporter, primary screen, SH-SY5Y cells; SH-SY5Y APP 5'UTR luciferase reporter, luminescence; zero percent = DMSO vehicle wells; activation, % at 2 µM; 190,000 compounds, 1% hits;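 active = activation above a set limit, based on mean plus 3 SD of controls, cut at about 140% in these data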
STAT3 act – IL-6 driven STAT3 reporter potentiators, primary screen, U3A cells, luciferase, luminescence, MLSCN library | 190,000 compounds, 0.91% hits | IL-6 STAT3-luciferase reporter; 100% = signal with IL-6 EC80 alone | activation (% of control), % at 5.6 µM;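 active = activation above the screen-wide mean of compound activation plus 3 SD, cut at about 130% in these data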;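 note: 0% = background luminescence of wells with medium and substrate only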
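Test system: STAT3-luciferase reporter U3A cells; Detection: reporter luminescence signal; Times: 1 h compound pre-exposure, 6 h IL-6 stimulation, 37 °C; Benchmarks: IL-6-only high control; Also added: IL-6 stimulus at 33 ng/mL final.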
NF-kB expr up – activators of NF-kB expression in neurons, primary screen, cell-based, HTS; human neuronal cells, NF-kB reporter expression; active compounds read high; fold change at 12.5 µM; 190,000 compounds, 1.6% hits; AID 1239, 2008; in the data active = fold change above about 3.3
STAT1 activator – STAT1 signaling activators, primary screen, cell-based, HTS, luciferase reporter; NIH 3T3 STAT1-luciferase reporter, IFN-gamma, luminescence; 100% = IFN-gamma alone, no compound; activation (% of control), % at 5.5 µM; 200,000 compounds, 2.6% hits;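 active = activation above the screen-wide mean activation plus 3 SD, cut at about 130% in these data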;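 note: raw ratio to IFN-gamma control signal so 100% means no change and 0% no light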
* = called active by the depositor. Most compounds without a hit are left out; they make up all but 5.1% or so of the library.

SMILES	STAT1 blocker	STAT3 blocker	APP 5'UTR act	STAT3 act	NF-kB expr up	STAT1 activator
CC/C(C)=N/Nc1cccc([N+](=O)[O-])c1	-5	4	-9	96	1.4	105
Cc1ccc(S(=O)(=O)NCC(=O)OCC(=O)c2c(N)n(C)c(=O)n(C)c2=O)cc1	6	7	-9	96	1.1	95
CNc1ccc(/C=C(\C#N)c2ccccn2)cc1[N+](=O)[O-]	-42	4	125	99	1.8	139*
Cc1cccc[n+]1CCCCCCCCCC[n+]1ccccc1C	1	3	1	103	1	99
CCOc1ccc(-c2nc3ccccc3c(=O)o2)cc1	-23	5	112	101	6.3*	121
COc1ccc(-c2nnc(SC(C)C(=O)Nc3cccc(Cl)c3)o2)cc1 (stereo not given)	-4	0	219*	104	5.6*	104
CCOc1ccc(OCC(=O)Nc2ccc(OC)cc2[N+](=O)[O-])cc1	-7	14	-10	88	1.3	107
CSc1cccc(NC(=O)c2ccccn2)c1	-49	16	90	90	2.6	142*
CC(C(=O)OCC(=O)Nc1cccc(S(=O)(=O)N(C)C)c1)N1C(=O)c2ccccc2C1=O (stereo not given)	-2	2	1	100	1.1	101
COc1ccc(COC(=O)Nc2cn(C)nc2C(F)(F)F)cc1	-9	16	-4	94	0.79	109
CC(C)c1ccc(C(=O)NC2=NCCS2)cc1	-52	34	167*	72	1.1	145*
C/C(=N\NC(=O)c1ccc(N/N=C(\C)c2ccncc2)cc1)c1ccncc1	-10	19	-7	89	1.1	108
COC(=O)c1cccc(NC(=S)NCCC2=CCCCC2)c1	27	53*	20	59	1.1	76
Cc1ccc(S(=O)(=O)N2CCOCC2)cc1C(=O)Nc1nc2ccccc2[nH]1	2	-3	29	102	0.89	98
COC(=O)CCCC(=O)NC(C)c1cnn(-c2ccccc2C)c1C (stereo not given)	4	3	18	100	1.7	94
CCOC(=O)c1c(C)oc2c1c(C(c1cccnc1)N1CCOCC1)c(O)c1ccccc12 (stereo not given)	0	-32	103	133*	3.6*	100
COc1ccc(OC)c(NC(=O)C2=C(C)NC(=O)NC2c2cccs2)c1 (stereo not given)	-1	4	6	104	1.1	101
N/C(=N\O)C1COc2ccccc2O1 (stereo not given)	-1	9	-10	94	1.2	101
CCOC(=O)c1nnn(-c2nonc2N)c1-c1ccc(OC)cc1	5	4	-12	99	1.6	95
COc1cccc2cc(C(N)=O)oc12	-14	11	-32	100	1.2	111
Cc1nc2ccc(NC(=O)Cc3cccs3)cc2s1	-36	-11	63	113	2.5	136*
Cc1ccc(N/C=C/C(=O)c2ccc(C)cc2)cc1	-48	28	91	81	5.2*	144*
Fc1ccccc1SCc1nnc(-c2ccccc2Br)o1	-15	20	161*	86	7.2*	112
CC(=O)c1cccc(NC(=O)COC(=O)[C@@H](NC(=O)OCc2ccccc2)C(C)C)c1	7	-1	2	106	0.92	94
O=C(N/N=C/C1CCCCC1)c1ccccn1	-41	-4	139*	107	1.7	137*
O=C(Cn1ncc(N2CCOCC2)c(Br)c1=O)c1ccc(Cl)cc1	-17	9	26	94	0.93	114
CCC(=O)NC(c1ccccc1OC)c1ccc2cccnc2c1O (stereo not given)	7	21	-89	84	6.9*	95
S=C(N=Nc1ccccc1)NNc1ccccc1	-29	-33	93	131	3.7*	126
COc1ccccc1CN1C[C@@H]2C[C@@H](c3ccc(C)c(C)c3)N3CCC[C@@]23C1=O	-6	-2	15	104	0.9	104
Oc1ccc(CN2CCc3ccccc3C2)c2cccnc12	7	8	-87	94	5.2*	93
